# PglD DTNB – blocks C. jejuni PglD acetyltransferase activity | purified PglD enzyme, DTNB colorimetric CoA detection | inhibition, % at 12.5 µM | hit rate 0.098% among 360,000 | AID 602405; in the data active means inhibition above about 16%, passing the limit was not always enough; inconclusive means no clear call, values can overlap the other calls
# PGC1a acetyl inh – modulators of PGC1a acetylation; U2OS PGC1a acetylation, AlphaScreen anti-acetyl-lysine; with virally co-expressed GCN5 acetyltransferase; inhibition, % at 15.6 µM; hit rate 0.17% among 350,000; AID 651687;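 active means every replicate shows inhibition of at least 40%; inconclusive means mean inhibition at least 40% but some replicate below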
# Cneo AK release – Cryptococcus neoformans lysis via adenylate kinase release. hit rate 0.2% among 360,000. C. neoformans lysis, adenylate kinase release luminescence, 4 h; normalised: neutral wells 0, clomiphene wells 100. lysis activity, % at 15 µM;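 active means mean lysis activity across replicates of at least 80%, whatever share of replicates individually reach that level; inactive means mean lysis activity below 80%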
#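 Material: C. neoformans cells; Schedule: 4 h static compound exposure, 37 °C, read 1 h post-reagent; Measured by: adenylate kinase release luminescence; Read-out: signal increase indicating cell lysis; Controls: Clomiphene as positive lysis control.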
# Vif imaging – HIV Vif inhibition; HEK293T cells, Vif self-association by quenched fluorescence, imaging, 24 h; inhibition, % at 7.49 µM; hit rate 0.35% among 340,000; in the data active means inhibition above about 50%, passing the limit was not always enough; inconclusive means no clear call, values can overlap the other calls; inactive means below about 31%
# FGF22 binding – binders of recombinant human FGF22 by thermal shift | SYPRO orange fluorescence; percent of sucrose octasulfate shift, DMSO zero | activity (Tm shift, normalised), % at 9.99 µM | hit rate 1.5% among 340,000;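 active means mean Tm shift, scaled 0 neutral to 100 positive control, at about 1.3% or above, every replicate too, limit read from the data; inconclusive means no clear call, values can overlap the other calls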
# Target sequence (Q9HCT0 whole entry, looked up): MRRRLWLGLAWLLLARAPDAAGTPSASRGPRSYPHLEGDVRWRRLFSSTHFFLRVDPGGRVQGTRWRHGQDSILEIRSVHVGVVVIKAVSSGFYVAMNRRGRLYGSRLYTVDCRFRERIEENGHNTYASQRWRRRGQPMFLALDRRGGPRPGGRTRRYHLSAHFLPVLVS
# Ecoli rRNA inh – inhibits bacterial ribosomal RNA function over humanized ribosomes | E. coli WT GFP vs humanized-ribosome RFP mutants, fluorescence, 24 h; stronger effect = lower value; DMSO median 0, no signal -100 | GFP signal change (wild-type ribosome), % (concentration not given with the values) | hit rate 1.6% among 350,000 | AID 720706;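 active means significant combined selectivity score with lowered wild-type GFP, culture density cut under 30%, mutant RFP and density less affected; inactive means any of these conditions unmet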
# AID977621 – growth inhibition of wild-type GFP E. coli, dose response, H69 mutant RFP, cherry-pick. shares compounds with Ecoli rRNA inh. E. coli wild-type GFP strain growth, fluorescence, 24 h. activity change, negative = inhibition at 50 µM. 1,900 tested, under 10 active;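 active means Wild-type ribosome reporter drop at least double the humanized mutant ribosome reporter drop, growth loss under a set limit; inconclusive means no clear call, values can overlap the other calls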;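 further: wild-type GFP and H69 mutant RFP strains grown together 50/50 in each well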
# AID977628 – E. coli growth inhibition, wild-type GFP versus h24 humanized RFP strain, dose response, h24 mutant RFP vs wild-type GFP, cherry-pick; shares compounds with Ecoli rRNA inh; E. coli WT GFP strain growth, fluorescence, 24 h; activity change, negative = inhibition at 50 µM; 1,900 tested, under 10 active;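 active means compound lowering the normal-ribosome reporter at least twice as much as the humanized-ribosome reporter, growth loss under a set limit; inconclusive means no clear call, values can overlap the other calls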;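 further: wild-type GFP and h24 humanized RFP strains co-cultured 1 to 1 per well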
# Numbers stand for hits; . = inactive; ? = inconclusive; / = no result shown. An excerpt weighted towards active compounds, which were near 2.9% of everything screened.
SMILES,PglD DTNB,PGC1a acetyl inh,Cneo AK release,Vif imaging,FGF22 binding,Ecoli rRNA inh,AID977621,AID977628
CN(C)C(=O)C(=O)c1c(-c2ccccc2)cc2ccccn12,.,.,.,.,/,/,/,/
Cc1ccccc1S(=O)(=O)N1CCCCN2[C@@H](CO)[C@@H](c3ccc(-c4ccccc4)cc3)[C@@H]2C1,.,.,.,/,.,/,/,/
O=C(O)c1ccccc1C(=O)NC1CCCc2ccccc21 (stereo not given),.,.,.,/,.,.,/,/
O=C1CCCN1c1ccc([N+](=O)[O-])cc1,.,.,.,/,.,-4.0,?,?
Cc1cc(OCC(=O)N(Cc2ccco2)C2CCS(=O)(=O)C2)ccc1Cl (stereo not given),.,.,.,.,.,-18.9,?,/
C[C@@H]1CN([C@H](C)CO)S(=O)(=O)c2ccc(C#Cc3cccc(F)c3)cc2O[C@@H]1CN(C)CC1CC1,.,.,.,/,.,.,/,/
CC(C)c1cn(CC[C@H]2CC[C@@H](NS(=O)(=O)c3ccc(Cl)cc3)[C@@H](CO)O2)nn1,.,.,.,/,.,.,/,/
COc1ccc2c(c1)-c1nc(N)sc1CC2,/,.,/,.,.,-22.2,.,.
CN1CCN(C(=O)c2cc3sc4ccccc4c3s2)CC1,.,.,.,.,.,-24.1,/,?
O=C(c1ccc(-n2cccn2)cc1)N1CCc2ccccc2C1,.,.,.,.,.,-27,.,?
CCCCNC(=O)C[C@@H]1C[C@@]2(C(=O)OC)CCCCC=C2N(Cc2ccccc2)C1=O,/,/,/,/,.,-21.5,.,/
CC(=O)Nc1cccc(NC(=O)CSc2nc3ccccc3o2)c1,/,/,/,.,.,/,/,/
O=C(C1CCCCC1)N1CC2(C1)[C@@H](c1ccccc1)[C@@H](CO)N2C(=O)NC1CCCC1,/,/,/,/,/,.,/,/
CN(C(=O)c1cccc(NC(=O)Cc2cccc(NC(=O)C3CCN(C(=O)CCc4ccccc4)CC3)c2)c1)C1CC1,.,/,.,.,.,-37.9,/,?
CCc1ccc2nc(SCC(=O)Nc3ccccc3N3CCOCC3)c(C#N)cc2c1,/,.,/,.,.,-30,.,.
CC(C)[C@@H](C)NC(=O)N(C)C[C@@H]1OCc2ccccc2-c2c(n(C)c3ccccc23)C(=O)N([C@H](C)CO)C[C@H]1C,/,/,/,/,/,.,/,/
CC(C)c1cc(C(N)=O)c(NC(=O)C2CCC2)s1,/,/,/,.,.,-24,?,/
CCOC(=O)c1ccc(NC(=O)c2cccc(C)c2[N+](=O)[O-])cc1,/,/,/,.,.,.,/,/
Cc1ccc(S(=O)(=O)N(C)C)cc1NC(=O)COC(=O)/C=C/c1ccc2c(c1)OCO2,.,/,.,.,.,.,/,/
O=C(O)CNC(=O)C(c1ccccc1)c1ccccc1,/,/,/,.,.,-17,.,.
Cc1cccc(-c2ccc([C@@H]3[C@@H](CO)N4CCCCN(S(=O)(=O)c5ccccc5C)C[C@@H]34)cc2)c1,.,.,107.6,/,.,.,.,.
C[C@@H]1CN([C@@H](C)CO)C(=O)c2cc(NC(=O)CCCCCC(=O)Nc3ccccc3N)ccc2O[C@H]1CN(C)S(C)(=O)=O,/,.,/,/,.,.,/,/
O=C(CSc1nc(C2CC2)nc2ccccc12)Nc1ccccc1N1CCOCC1,/,/,/,.,.,-17,.,.
Cc1cccc(OCc2nc(C#N)c(N3CCCC3)o2)c1,/,/,/,.,.,-24.9,.,.
O=C(O)C1(Nc2ccc([N+](=O)[O-])cc2[N+](=O)[O-])CCCC1,/,/,/,.,.,-16.1,.,.
SMILES,PglD DTNB,PGC1a acetyl inh,Cneo AK release,Vif imaging,FGF22 binding,Ecoli rRNA inh,AID977621,AID977628
O=C(C[n+]1cc(-c2ccc(F)cc2)n2c1CCC2)c1cccs1,.,.,.,.,.,-16.4,.,.
CCCCn1c(=O)cc(N2CCOCC2)[nH]c1=O,.,.,.,/,.,.,/,/
O=C(COc1cccc2cccnc12)N/N=C/c1ccc(O)cc1,.,.,.,.,.,.,/,/
CCO[C@@H]1OC(C(=O)NCc2ccccc2)=C[C@H](c2ccccc2)[C@H]1CCCO,.,.,.,.,.,.,/,/
O=C(C[C@@H]1CC[C@@H](NC(=O)CCN2CCCCC2)[C@@H](CO)O1)NCc1ccc(Cl)c(Cl)c1,.,.,.,/,.,.,/,/
C[C@H](CO)N1C[C@H](C)[C@@H](CN(C)C(=O)c2cccnc2)Oc2cc(C#CC3(O)CCCC3)ccc2S1(=O)=O,.,.,.,/,.,.,/,/
Cc1ccc(S(=O)(=O)Nc2ccc3c(c2)C(=O)N([C@@H](C)CO)C[C@@H](C)[C@H](CN(C)C(=O)c2ccccc2)OCCCC[C@@H](C)O3)cc1,.,.,.,/,/,-23,.,.
O=C(O)CCn1c(SCc2cccc3ccccc23)nc2ccccc21,.,/,.,.,/,-15.8,.,?
CO[C@@H]1CN(C)C(=O)c2cc(NC(=O)C3CC3)ccc2OC[C@H](C)N(Cc2ccncc2)C[C@H]1C,.,/,.,/,.,.,/,/
CCN1C(=O)CC(SC2CC(=O)N(CC)C2=O)C1=O (stereo not given),/,.,/,.,.,.,/,/
CCc1ccn2cc(-c3ccc4c(c3)OCO4)nc2c1,.,.,.,.,.,-26.2,.,/
O=C1CC(c2ccc(O)cc2)Oc2cc(O)cc(O)c21 (stereo not given),.,.,.,.,.,/,/,/
NC(=O)c1ccccc1NC(=O)CSc1nc2ccccc2c(=O)[nH]1,.,/,.,/,.,.,/,/
COc1ccc2c3c([nH]c2c1)[C@@H](CO)N(C(=O)c1cccc(F)c1)CC31CCN(S(=O)(=O)c2cccs2)CC1,/,.,/,/,.,.,/,/
C/C=C/c1cnc2c(c1)C(=O)N([C@@H](C)CO)C[C@@H](C)[C@@H](CN(C)Cc1ccncc1)O2,.,.,.,/,.,.,/,/
O=S(=O)(c1ccccc1)N1CC[C@@H]2[C@H](CO)Nc3ccc(Br)cc3[C@@H]21,.,.,.,/,.,-42.0,.,/
CCc1cc(CN2CCOCC2)c(NC(=O)c2ccccc2)s1,/,.,/,.,43.2,-17.4,.,.
C[C@H]1CN([C@@H](C)CO)C(=O)Cc2cc(NC(=O)CCCCCC(=O)Nc3ccccc3N)ccc2O[C@@H]1CN(C)S(=O)(=O)c1cccs1,.,.,.,/,.,.,/,/
Cc1cccc(C(=O)NCC(=O)N2CC=C(c3ccccc3)CC2)c1,.,.,.,.,.,-30.5,.,?
O=[N+]([O-])c1ccc(O)c(CSc2nnnn2-c2ccccc2)c1,.,.,.,.,.,-26,.,.
CC(=O)Nc1ccc(S(=O)(=O)Nc2cccc(-c3nc4cc(C)ccc4o3)c2)cc1,.,.,.,.,.,-17.5,.,/
O=C(CSc1ccccc1)NCCCc1ccccc1,.,.,.,.,.,-23.1,.,?
COc1ccc(CN(C)C(=O)c2cc(-c3ccc(OC)c(OC)c3)nc3ccccc23)c(OC)c1,.,.,.,.,.,-23.0,.,.

# Compound activity from PubChem BioAssay.
